These results are taken from ChEMBL document CHEMBL1275387, “Intramolecular reductive cyclization strategy to the synthesis of (-)-6-methyl-3-hydroxy-piperidine-2-carboxylic acid, (+)-6-methyl-(2-hydroxymethyl)-piperidine-3-ol and their glycosidase inhibitory activity” (Bioorg Med Chem, 2010).

A short description of test [1]: (§1) Inhibition of almond seed N-Acetyl-beta-D-glucosaminidase at 1 mM after 90 mins by spectrophotometric analysis. Also on record: species or system Prunus dulcis. The gist of the method: (§2)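 Each enzyme was screened with inhibitor at a single concentration of 1 mM, and percent inhibition was recorded. Reported values are the average of three sets of assays.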
The test system of test [2] is Prunus dulcis. The test is described as §1. The gist of the method:
as §2

The nature of test [3]: (§3) Inhibition of almond seed beta-glucosidase at 1 mM after 90 mins by spectrophotometric analysis. Set-up: species or system Prunus dulcis. The gist of the method: as §2
In test [4] the test system is Prunus dulcis. The test is described as §3. In outline:
as §2

Test [5] in a line: (§4) Inhibition of almond seed alpha-galactosidase at 1 mM after 90 mins by spectrophotometric analysis. Also on record: species or system Prunus dulcis. The gist of the method: as §2
Test [6] deals with Prunus dulcis. The test is described as §4. In outline:
as §2

The nature of test [7]: Inhibition of yeast alpha-glucosidase after 90 mins by spectrophotometric analysis. Set-up: species or system Saccharomyces cerevisiae.
Test [8] can be described thus: Inhibition of Geobacillus toebii BK1 alpha-galactosidase after 90 mins by spectrophotometric analysis.
The nature of test [9]: Competitive inhibition of yeast alpha-glucosidase after 90 mins by Lineweaver-Burke plot analysis. Also on record: species or system Saccharomyces cerevisiae.
The nature of test [10]: (§5) Inhibition of almond seed alpha-mannosidase at 1 mM after 90 mins by spectrophotometric analysis. Also on record: species or system Prunus dulcis. In outline: as §2
The subject of test [11] is Prunus dulcis. The test is described as §5. The gist of the method: as §2
Test [12] can be described thus: Non-competitive inhibition of Geobacillus toebii BK1 alpha-galactosidase after 90 mins by Lineweaver-Burke plot analysis.
Test [13] is described as follows: (§6) Inhibition of almond seed beta-galactosidase at 1 mM after 90 mins by spectrophotometric analysis. Also on record: species or system Prunus dulcis. In outline: as §2
For test [14], the system named is Prunus dulcis. The description is as §6. In outline:
as §2

In test [15] the test system is Geobacillus toebii. The test can be described thus: (§7) Inhibition of Geobacillus toebii BK1 alpha-galactosidase at 1 mM after 90 mins by spectrophotometric analysis. The gist of the method:
as §2

Test [16] can be described thus: as §7. In outline:
as §2

Test [17] can be described thus: (§8) Inhibition of yeast alpha-glucosidase at 1 mM after 90 mins by spectrophotometric analysis. Also on record: species or system Saccharomyces cerevisiae. The gist of the method:
as §2

For test [18], the system named is Saccharomyces cerevisiae. The description is as §8. The gist of the method: as §2

In general, Ki refers to the dissociation constant of the complex between target and ligand, obtained from inhibition or displacement. A lower Ki goes with tighter binding. By inhibition is commonly meant the share of the control response that was lost under treatment. A higher inhibition goes with a strong effect. Usually IC50 stands for the concentration that inhibits the measured activity by half. Higher therefore signals a need for much substance. Take `C[C@H]1CC[C@@H](O)[C@@H](C(=O)O)N1`: the Ki result in test [1] is “Not Active”; in [3], “Not Active”; in test [5], “Not Active”; in [9], 71 µM; in [10] it was “Not Active”; in [12], 26 µM. The Ki entry in test [13] was “Not Active”. For the same compound, the inhibition in test [2], in test [4], in test [6], in test [11] and in test [14] was < 50% throughout. In addition, the IC50 in test [7] stood at 1.15 mM; in test [8] it was 180 µM.
As to `C[C@H]1CC[C@@H](O)[C@@H](CO)N1`, the Ki result in test [1], in [3], in test [5], in test [10], in [16] and in [13] was “Not Active” in each case. Moreover, the Ki entry in test [17] is given as “Not Active”. The inhibition in test [2], in test [4], in [6], in test [11], in test [15] and in test [14] was < 50% each time. For the same compound, the inhibition in test [18] was < 50%.
